# Assay results: ChEMBL document CHEMBL1132270, “Synthesis and structure-activity relationships of a new model of arylpiperazines. 4. 1-[omega-(4-Arylpiperazin-1-yl)alkyl]-3-(diphenylmethylene) - 2, 5-pyrrolidinediones and -3-(9H-fluoren-9-ylidene)-2, 5-pyrrolidinediones: study of the steric requirements of the terminal amide fragment on 5-HT1A …” (J Med Chem, 1999)
# How the values were obtained:
# [1] = molecular target: T1, Adrenergic receptor alpha-1 (Rattus norvegicus, UniProt P15823+P23944+P43140); experiment: In vitro binding affinity was evaluated on alpha-1 adrenergic receptor from rat cerebral cortex by using [3H]prazosin as radioligand; format: tissue-based
# T1 sequence (P15823 whole entry): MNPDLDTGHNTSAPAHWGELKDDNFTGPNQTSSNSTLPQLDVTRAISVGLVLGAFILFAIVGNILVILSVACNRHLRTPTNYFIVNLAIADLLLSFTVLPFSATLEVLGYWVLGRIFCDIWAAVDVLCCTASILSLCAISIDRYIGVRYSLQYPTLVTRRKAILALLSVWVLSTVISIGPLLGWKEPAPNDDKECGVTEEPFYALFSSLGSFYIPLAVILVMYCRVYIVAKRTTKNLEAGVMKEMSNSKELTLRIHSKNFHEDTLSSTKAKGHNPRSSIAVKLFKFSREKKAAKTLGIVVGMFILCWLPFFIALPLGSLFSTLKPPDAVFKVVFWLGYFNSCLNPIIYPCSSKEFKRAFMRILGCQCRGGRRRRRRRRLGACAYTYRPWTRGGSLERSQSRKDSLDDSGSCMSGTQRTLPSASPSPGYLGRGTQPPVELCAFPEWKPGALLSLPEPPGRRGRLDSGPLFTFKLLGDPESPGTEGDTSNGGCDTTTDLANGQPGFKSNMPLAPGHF
# T1 sequence (P23944 whole entry): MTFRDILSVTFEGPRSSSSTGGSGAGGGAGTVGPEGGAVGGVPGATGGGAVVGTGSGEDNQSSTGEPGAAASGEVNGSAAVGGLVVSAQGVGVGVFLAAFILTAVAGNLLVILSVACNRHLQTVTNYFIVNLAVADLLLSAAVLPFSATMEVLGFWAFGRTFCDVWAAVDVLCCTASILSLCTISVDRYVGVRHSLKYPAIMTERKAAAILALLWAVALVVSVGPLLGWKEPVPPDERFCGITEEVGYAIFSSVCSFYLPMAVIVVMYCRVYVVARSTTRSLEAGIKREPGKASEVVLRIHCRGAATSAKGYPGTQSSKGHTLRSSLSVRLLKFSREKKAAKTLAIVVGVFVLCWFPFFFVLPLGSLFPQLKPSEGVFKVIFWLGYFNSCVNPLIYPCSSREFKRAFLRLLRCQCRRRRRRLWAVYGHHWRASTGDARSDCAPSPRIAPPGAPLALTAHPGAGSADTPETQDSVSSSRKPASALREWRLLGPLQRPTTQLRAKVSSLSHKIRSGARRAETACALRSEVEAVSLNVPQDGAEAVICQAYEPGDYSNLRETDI
# T1 sequence (P43140 whole entry): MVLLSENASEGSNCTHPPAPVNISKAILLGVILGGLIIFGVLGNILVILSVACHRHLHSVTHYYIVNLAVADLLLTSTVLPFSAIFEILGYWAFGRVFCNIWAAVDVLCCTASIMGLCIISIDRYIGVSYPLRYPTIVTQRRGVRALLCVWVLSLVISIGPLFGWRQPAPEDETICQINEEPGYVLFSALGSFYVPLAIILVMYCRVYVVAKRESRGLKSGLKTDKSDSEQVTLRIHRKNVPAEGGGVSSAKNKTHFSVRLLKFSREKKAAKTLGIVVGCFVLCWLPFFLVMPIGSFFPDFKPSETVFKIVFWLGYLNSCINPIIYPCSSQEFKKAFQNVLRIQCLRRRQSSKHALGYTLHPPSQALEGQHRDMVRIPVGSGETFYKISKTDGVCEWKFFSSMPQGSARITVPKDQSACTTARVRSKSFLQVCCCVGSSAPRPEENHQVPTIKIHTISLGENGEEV
# In short: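 Nonspecific: 10 μM phentolamine. Filter-bound radioactivity by scintillation; IC50 from competition curves, Ki by Cheng–Prusoff; mean ± SEM of 2–4 triplicate experiments.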
# [2] = molecular target: T2, 5-hydroxytryptamine receptor 1A (Rattus norvegicus, UniProt P19327); experiment: Binding affinity at 5-hydroxytryptamine 1A (5-HT1A) receptor in rat cerebral cortex using [3H]8-OH-DPAT as radioligand; format: tissue-based
# T2 sequence (P19327 whole entry): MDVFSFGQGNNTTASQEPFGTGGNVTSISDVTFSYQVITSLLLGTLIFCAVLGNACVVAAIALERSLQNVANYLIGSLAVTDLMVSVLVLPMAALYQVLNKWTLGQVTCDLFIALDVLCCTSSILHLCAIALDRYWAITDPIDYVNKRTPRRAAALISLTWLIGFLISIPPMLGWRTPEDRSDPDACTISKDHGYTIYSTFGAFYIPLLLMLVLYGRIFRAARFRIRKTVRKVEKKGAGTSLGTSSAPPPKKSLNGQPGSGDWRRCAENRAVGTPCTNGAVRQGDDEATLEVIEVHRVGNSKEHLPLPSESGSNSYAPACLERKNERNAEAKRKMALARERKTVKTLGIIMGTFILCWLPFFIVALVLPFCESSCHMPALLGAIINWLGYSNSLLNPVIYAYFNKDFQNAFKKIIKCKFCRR
# [3] = molecular target: D(2) dopamine receptor (Rattus norvegicus, UniProt P61169); experiment: In vitro binding affinity towards Dopamine receptor D2 of rat striatal membranes using [3H]- raclopride
# In short: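 Male Sprague–Dawley rat (180–200 g) striatal membranes (125–150 μg protein) incubated 60 min at 25 °C with 0.8 nM [3H]raclopride in 50 mM Tris-HCl pH 7.4 with 120 mM NaCl, 5 mM KCl, 2 mM CaCl2, 1 mM MgCl2, 0.1% ascorbic acid. Nonspecific: 1 μM (+)-butaclamol. Filtration, scintillation counting; IC50 fitted, Ki by Cheng–Prusoff; mean ± SEM of 2–4 triplicate experiments.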
# D(2) dopamine receptor, sequence (P61169 whole entry): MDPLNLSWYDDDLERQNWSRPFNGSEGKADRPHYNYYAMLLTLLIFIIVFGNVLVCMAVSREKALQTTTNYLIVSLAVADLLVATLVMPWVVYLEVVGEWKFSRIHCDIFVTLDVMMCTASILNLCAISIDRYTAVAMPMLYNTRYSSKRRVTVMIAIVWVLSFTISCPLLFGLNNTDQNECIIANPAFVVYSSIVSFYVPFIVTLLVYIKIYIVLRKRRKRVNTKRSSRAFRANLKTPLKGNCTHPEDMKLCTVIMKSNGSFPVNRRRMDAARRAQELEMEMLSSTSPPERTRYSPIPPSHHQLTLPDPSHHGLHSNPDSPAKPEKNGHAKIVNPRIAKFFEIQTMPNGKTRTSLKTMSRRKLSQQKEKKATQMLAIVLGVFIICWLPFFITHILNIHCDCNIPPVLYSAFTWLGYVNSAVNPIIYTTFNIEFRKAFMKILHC
Ki [1],Ki [2],Ki [3],SMILES
316 nM,42 nM,> 10 µM,O=C1CC(=C2c3ccccc3-c3ccccc32)C(=O)N1CN1CCN(c2cccc(Cl)c2)CC1
196 nM,> 10000 nM,> 10 µM,O=C1CC(=C2c3ccccc3-c3ccccc32)C(=O)N1CCN1CCN(c2ccccc2)CC1
> 1000 nM,61 nM,> 10 µM,COc1ccccc1N1CCN(CN2C(=O)CC(=C3c4ccccc4-c4ccccc43)C2=O)CC1
57 nM,> 10000 nM,> 10 µM,COc1ccccc1N1CCN(CCN2C(=O)CC(=C3c4ccccc4-c4ccccc43)C2=O)CC1
161 nM,37 nM,> 1 µM,COc1ccccc1N1CCN(CCCN2C(=O)CC(=C3c4ccccc4-c4ccccc43)C2=O)CC1
60 nM,14 nM,0.397 µM,O=C1CC(=C2c3ccccc3-c3ccccc32)C(=O)N1CCCCN1CCN(c2ccccc2)CC1
791 nM,114 nM,> 10 µM,O=C1CC(=C2c3ccccc3-c3ccccc32)C(=O)N1CN1CCN(c2cccc(C(F)(F)F)c2)CC1
> 10000 nM,> 10000 nM,> 10 µM,O=C1CC(=C2c3ccccc3-c3ccccc32)C(=O)N1CCN1CCN(c2cccc(Cl)c2)CC1
> 1000 nM,201 nM,> 10 µM,O=C1CC(=C2c3ccccc3-c3ccccc32)C(=O)N1CN1CCN(c2ccccc2)CC1
10 nM,9 nM,> 10 µM,COc1ccccc1N1CCN(CCCCN2C(=O)CC(=C3c4ccccc4-c4ccccc43)C2=O)CC1
249 nM,72 nM,> 1 µM,O=C1CC(=C2c3ccccc3-c3ccccc32)C(=O)N1CCCCN1CCN(c2cccc(Cl)c2)CC1

# Continued, compound first:
SMILES,Ki [1],Ki [2],Ki [3]
O=C1CC(=C(c2ccccc2)c2ccccc2)C(=O)N1CCCCN1CCN(c2ccc(F)cc2)CC1,51 nM,,
COc1ccccc1N1CCN(CC#CCN2C(=O)CC(=C(c3ccccc3)c3ccccc3)C2=O)CC1,,6.6 nM,
O=C1CC(=C2c3ccccc3-c3ccccc32)C(=O)N1CCN1CCN(c2ccc(F)cc2)CC1,56 nM,> 10000 nM,> 10 µM
O=C1CC(=C2c3ccccc3-c3ccccc32)C(=O)N1CCCCN1CCN(c2cccc(C(F)(F)F)c2)CC1,> 10000 nM,> 1000 nM,> 1 µM
COc1ccccc1N1CCN(C/C=C/CN2C(=O)CC(=C(c3ccccc3)c3ccccc3)C2=O)CC1,,27 nM,
O=C1CC(=C2c3ccccc3-c3ccccc32)C(=O)N1CCN1CCN(c2cccc(C(F)(F)F)c2)CC1,> 10000 nM,> 10000 nM,> 10 µM
O=C1CC(=C2c3ccccc3-c3ccccc32)C(=O)N1CCCN1CCN(c2ccccc2)CC1,646 nM,> 1000 nM,> 1 µM
O=C1CC(=C2c3ccccc3-c3ccccc32)C(=O)N1CCCN1CCN(c2ccc(F)cc2)CC1,61 nM,> 10000 nM,> 10 µM
O=C1CC(=C2c3ccccc3-c3ccccc32)C(=O)N1CN1CCN(c2ccc(F)cc2)CC1,> 1000 nM,> 1000 nM,> 10 µM
COc1ccccc1N1CCN(C/C=C\CN2C(=O)CC(=C(c3ccccc3)c3ccccc3)C2=O)CC1,,237 nM,
O=C1CC(=C2c3ccccc3-c3ccccc32)C(=O)N1CCCCN1CCN(c2ccc(F)cc2)CC1,266 nM,> 10000 nM,> 10 µM
O=C1CC(=C2c3ccccc3-c3ccccc32)C(=O)N1CCCN1CCN(c2cccc(C(F)(F)F)c2)CC1,> 10000 nM,> 1000 nM,> 10 µM
O=C1CC(=C(c2ccccc2)c2ccccc2)C(=O)N1CCCCN1CCN(c2cccc(C(F)(F)F)c2)CC1,,15 nM,
O=C1CC(=C2c3ccccc3-c3ccccc32)C(=O)N1CCCN1CCN(c2cccc(Cl)c2)CC1,> 10000 nM,> 1000 nM,> 10 µM
